Rows were chosen to be rich in hits. Some 3.5% of all compounds tested hit in one or more screens of this group.
rRNA inh HTS = reduced GFP signal of wild-type E. coli, primary screen, bacterial rRNA inhibitor project, GFP/RFP fluorescence, OD600, single point; AID 720706, 2013; E. coli WT GFP vs humanized-ribosome RFP mutants, 24 h; active compounds read low; DMSO median 0, no signal -100; GFP signal change (wild-type ribosome), % (concentration not given with the values); 350,000 tested, 1.6% active;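 active means significant combined selectivity score with lowered wild-type GFP, culture density cut under 30%, mutant RFP and density less affected; inactive means any of these conditions unmet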
FGF22 binding = binders of human FGF22 protein, primary screen, FGF22 synaptogenesis inhibitor project, biophysical, thermal shift, single point; activity (Tm shift, normalised), % at 9.99 µM; recombinant FGF22 thermal shift, SYPRO orange fluorescence; percent of sucrose octasulfate shift, DMSO zero; 340,000 tested, 1.5% active;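 active means mean Tm shift, scaled 0 neutral to 100 positive control, at about 1.3% or above, every replicate too, limit read from the data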
Target sequence (Q9HCT0 whole entry, looked up): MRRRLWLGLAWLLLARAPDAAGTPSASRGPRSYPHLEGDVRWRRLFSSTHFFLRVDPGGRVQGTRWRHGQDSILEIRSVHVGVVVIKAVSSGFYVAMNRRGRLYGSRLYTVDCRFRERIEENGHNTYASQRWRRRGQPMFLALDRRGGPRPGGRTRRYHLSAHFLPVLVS
HIV Env fusion = inhibitors of HIV-1 Env-driven cell-cell fusion, primary screen, HeLa-JRFL effector, CEM21 target cells, luciferase; inhibition, % at 12.3 µM; 360,000 tested, 1.1% active; AID 651610, 2012;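 active means mean replicate inhibition score of at least 50 and every replicate individually at or above 50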;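 further: 0% = plate neutral controls and 100% = maraviroc near 300 nM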
ERAP1 HTS inh = human ERAP1 aminopeptidase inhibitors, primary screen, biochemical, single point, plate reader; Endoplasmic reticulum aminopeptidase 1 (Homo sapiens), Q9NZ08; recombinant ERAP1, Leu-AMC fluorescence, 60 min; inhibition, % at 10.7 µM; 340,000 tested, 0.15% active;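 active means mean replicate inhibition of at least 30%, or all replicates individually reaching that 30% level; inactive means mean below 30% and not every replicate reaching it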;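 further: 0% = neutral control wells and 100% = L-leucinethiol positive control wells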
Cneo AK release = Cryptococcus neoformans cell lysis inducers, primary screen, AK release luminescence, single concentration; C. neoformans lysis, adenylate kinase release luminescence, 4 h; normalised: neutral wells 0, clomiphene wells 100; AID 651654, 2012; lysis activity, % at 15 µM; 360,000 tested, 0.2% active;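 active means mean lysis activity across replicates of at least 80%, whatever share of replicates individually reach that level; inactive means mean lysis activity below 80%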
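Material – Cryptococcus neoformans yeast cells · Quantity – 5 × 10^6 yeast cells/mL · Buffer or medium – YPD medium · Compound – single dose · Timing – 4 h static compound exposure, 37 °C, read 1 h post-reagent · Signal – adenylate kinase release luminescence · Read-out basis – lysis from increased AK signal · Benchmarks – Clomiphene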
PGC1a acetyl inh = inhibitors of PGC1a acetylation signal, primary screen, cell-based, U2OS, AlphaScreen, inhibitor mode; 350,000 tested, 0.17% active; inhibition, % at 15.6 µM; AlphaScreen anti-acetyl-lysine; with virally co-expressed GCN5 acetyltransferase; AID 651687, 2012;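 active means every replicate shows inhibition of at least 40%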;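 further: 0% = neutral control wells and 100% = positive control wells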
* marks the source's active call; other numbers are inactive results; . = no result shown; [ ] = dose if it differs, or a comment.

SMILES | rRNA inh HTS | FGF22 binding | HIV Env fusion | ERAP1 HTS inh | Cneo AK release | PGC1a acetyl inh
COc1cccc(/C=C2\SC(=O)N(CC(=O)NC3CCS(=O)(=O)C3)C2=O)c1 (stereo unspecified) | 0.8 | 0.2 | -7.6 | 0.0 | . | 9.0
N#CC1=C(N)N2C(=C(C#N)C1c1cccc(Br)c1)Nc1ccccc12 (stereo unspecified) | 6.6 | 42.9* | 64.8* | 0.3 | . | 0.4
CCn1c(=O)c([N+](=O)[O-])c(N2CCN(Cc3ccc4c(c3)OCO4)CC2)c2ccccc21 | -23.9* | 0.1 | 10.6 | . | . | .
COc1ccc(OC)c(NC(=O)C2(C)CCN2Cc2cccc(OC)c2OC)c1 (stereo unspecified) | -23.7 | 0.0 | 18.6 | 5.0 | -2.5 | .
C[C@@H]1CN([C@H](C)CO)S(=O)(=O)c2ccc(C3=CCCCC3)cc2O[C@@H]1CN(C)S(=O)(=O)c1ccc(F)cc1 | 4.3 | . | 58.0*[16.7 µM] | -3.7 | -2.8 | 3.0
O=C(/C=C/c1ccccc1)c1ccc2c(c1)OCO2 | -24.4* | -0.5 | -16.2 | . | 0.5 | 7.3
CCCN1CCN(c2ccc([N+](=O)[O-])cc2C#N)CC1 | 3.7 | 43.4* | -20.8 | -1.4 | . | -10.8
CCOC(=O)C1(C(N)=O)OC1(c1ccc(Cl)cc1)c1ccccc1Cl (stereo unspecified) | -18.7* | 0.1 | -7.0 | 0.3 | 0.8 | -2.2
CC(=O)N1N=C2c3ccccc3CCC2C1c1ccc(F)cc1 (stereo unspecified) | -44.4 | -0.1 | 6.1 | . | -0.2 | 27.7
CC=Cc1ccc2n(c1=O)C[C@@H]1[C@@H](CO)[C@H](C(=O)NCC)[C@H]2N1C(=O)C1CC1 (mixture of isomers) | -0.3 | 0.3 | . | -2.1 | 1.2 | .
O=C(CN1CCC(NC(=O)c2cccc(F)c2)CC1)NCc1cccs1 | 20.6 | -0.1 | 1.7 | 0.0 | . | .
COc1ccc(Cn2nnnc2C(c2cc3cccc(C)c3[nH]c2=O)N2CCN(C)CC2)cc1 (stereo unspecified) | 7.4 | 0.3 | 0.8 | 5.7 | . | -21.9
COc1ccc(-c2nn(-c3ccccc3)cc2/C=C/C(=O)N2CCOCC2)cc1OC | -24.1* | 0.0 | -12.2 | 13.2 | . | -16.9
Cc1ccccc1N=C(NO)c1nonc1N | -29.2* | . | 0.1 | -0.7 | . | -8.3
CCOc1cc(/C=C(\CC(=O)O)c2nc3ccccc3s2)ccc1OCC(=O)Nc1cccc(C(F)(F)F)c1 | -11.7 | -0.3 | 4.1 | -4.4 | 0.9 | .
CN(CC(=O)NCC(=O)Nc1ccc(F)cc1)CC(=O)Nc1ccc(Cl)c(C(F)(F)F)c1 | -52.5 | 0.0 | . | 0.1 | -0.1 | -12.6
Cc1ccc(S(=O)(=O)N2CCC[C@H]2C(=O)OCC(=O)c2ccc3c(c2)NC(=O)CO3)cc1 | -13.5 | 0.0 | 4.4 | -3.5 | 2.1 | 6.1
Cc1onc(-c2ccccc2)c1-c1nnc(-c2ccccc2C(F)(F)F)o1 | -19.9* | -0.1 | 11.2 | 5.2 | -2.1 | .
O=c1nc2ccccc2c2n1CC(CN1CCN(c3ccc(F)cc3)CC1)N2 (stereo unspecified) | . | . | . | . | 1.0 | .
CCCN1C=CC(=C2C(=O)c3ccccc3C2=O)C=C1 | . | . | 107.1* | . | -5.3 | .
O=[N+]([O-])c1cc(C(F)(F)F)cc([N+](=O)[O-])c1NCCNC(=S)Nc1cccc(F)c1 | -25.4* | 0.2 | -20.9 | 0.3 | . | 2.1
CN(C)CCCNC(=O)C[C@H]1CC[C@@H](NS(=O)(=O)c2ccccc2)[C@@H](CO)O1 | 0.8 | -0.1 | -2.1[16.7 µM] | -2.2 | 14.2 | -1.6
CCCCCCCN(c1ccccc1)[C@@H]1C[C@H]2CCCC(=O)N3CC[C@@H](C1)[C@@H]23 | -7.2 | -0.2 | 73.6* | -1.3 | -1.6 | 40.5
Nc1ccccc1Sc1nc2ccccc2[nH]1 | . | 0.2 | -7.7 | 13.3 | . | .
CC1CCN(S(=O)(=O)c2ccc3c(c2)C(=NO)c2cc(S(=O)(=O)N4CCC(C)CC4)ccc2-3)CC1 | . | . | . | . | 0.3 | -65.0
CSc1cccc(NC(=O)C2CCCN2S(=O)(=O)c2ccc(Br)s2)c1 (stereo unspecified) | . | . | 60.3* | . | 0.5 | -8.4
CC(C)CC(N)c1csc(Nc2cnccn2)n1 (stereo unspecified) | 0.8 | 43.6* | 6.9 | 6.9 | 0.1 | -7.4
O=C(Nc1ccnn1C1CCN(CC2CC=CCC2)CC1)c1ccccc1 (stereo unspecified) | 0.5 | -0.3 | -5.1 | -1.5 | 0.6 | .
N#CC1(NC(=O)CSc2nc3ccc([N+](=O)[O-])cc3s2)CCCCC1 | -17.3* | 0.3 | -27.5 | -5.3 | . | .

Bioassay records from PubChem.
